# Source: PubChem BioAssay (several laboratories)
# Sampled rows, rich in hits. Any-hit rate of the full collection: about 2.9%.
# SENP8 block-1 = blocks human SENP8 cleavage of Nedd8 substrate. Q96LD8. recombinant SENP8, Nedd8 substrate fluorescence. inhibition, % at 20 µM. 0.64% of 360,000 active. AID 602440; in the data active = inhibition mostly above about 40%, no sharp cut-off; inactive = mostly below about 27%
# Target sequence (Q96LD8 whole entry, looked up): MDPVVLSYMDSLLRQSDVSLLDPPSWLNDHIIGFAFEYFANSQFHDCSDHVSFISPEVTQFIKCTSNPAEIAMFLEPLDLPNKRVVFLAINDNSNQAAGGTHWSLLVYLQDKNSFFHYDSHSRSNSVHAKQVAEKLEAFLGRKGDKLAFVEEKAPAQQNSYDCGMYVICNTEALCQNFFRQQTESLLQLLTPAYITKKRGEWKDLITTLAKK
# SENP1 inh = inhibitors of human SENP1 SUMO protease catalytic domain | Q9P0U3 | recombinant SENP1 catalytic domain, CyPet-SUMO1-YPet FRET cleavage | inhibition, % at 10 µM | 0.21% of 360,000 active;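 active = inhibition at least 30% at 10 µM, raw YFP signal under a set limit, fluorescence ratio 0.5 to 1.5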;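 also: 0% = enzyme with DMSO and 100% = no enzyme wells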
# Target sequence (Q9P0U3 419-644 limits assumed): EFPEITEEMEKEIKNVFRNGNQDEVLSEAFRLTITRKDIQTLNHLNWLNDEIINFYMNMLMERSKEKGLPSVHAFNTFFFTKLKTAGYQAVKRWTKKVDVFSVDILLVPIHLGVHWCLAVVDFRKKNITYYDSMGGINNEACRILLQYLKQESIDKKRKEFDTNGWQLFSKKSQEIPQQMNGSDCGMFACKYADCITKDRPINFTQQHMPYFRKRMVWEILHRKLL
#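 Material: hSENP1 catalytic domain, recombinant; medium: Tris pH 8 with BME, BSA, NP40 and catalase; compound: single concentration of 10 µM compound, 0.5% DMSO final; technique: FRET read of cyan and yellow fluorescence; timing: 50 min enzyme reaction, room temperature, light-protected; reagent: SFCypet-SUMO1-SFYpet substrate at 25 nM; control set: no-enzyme low, enzyme-DMSO high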
# SENP7 inh = blocks the human protease SENP7. 1.5% of 330,000 active. inhibition, % at 5 µM. recombinant SENP7, Z-RLRGG-aminoluciferin luminescence, 40 min;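 active = inhibition above about 50% at the single test dose, limit read from the data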;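 also: plate controls were DMSO with enzyme for no effect and no enzyme buffer wells for full effect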
# SENP6 inh = SENP6 protease inhibition | Q9GZR1 | Recombinant SENP6 catalytic domain, aminoluciferin luminescence | inhibition, % at 10 µM | 1.8% of 330,000 active | AID 2599;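 active = inhibition above about 50% at the single tested dose, limit read from the data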;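 also: plate controls were DMSO wells with enzyme for no effect and DMSO wells lacking enzyme for full effect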
# SENP8 block-2 = blocks the human protease SENP8; purified SENP8, Z-RLRGG-aminoluciferin cleavage, luminescence; AID 2540; Q96LD8; inhibition, % at 10 µM; 1.2% of 330,000 active; in the data active = inhibition above about 50%
# HSP90 refold inh = inhibitors of HSP90 luciferase refolding in rabbit reticulocyte lysate | luciferase refolding luminescence, 3 h | inhibition, % at 5.6 µM | 0.91% of 290,000 active;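 active = inhibition above the screen-wide mean plus 3 SD, computed separately per campaign, cut at about 16% in these data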;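 also: 0% = DMSO wells and 100% = 60 µM geldanamycin wells; inhibitors lower the luminescence because luciferase stays unfolded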
# * hit, by the source's call; i = inactive; nt = not tested or not shown.
SMILES,SENP8 block-1,SENP1 inh,SENP7 inh,SENP6 inh,SENP8 block-2,HSP90 refold inh
COC(=O)c1ccccc1S(=O)(=O)N1CCC(C(=O)NCc2ccccn2)CC1,2,-1,nt,nt,nt,nt
CCCCC[n+]1ccn(C2=C([O-])c3ccccc3C(=O)/C2=N\S(=O)(=O)c2ccc(Br)cc2)c1,80*,5,7,35,16,1
COc1ccc(NC(=O)COC(=O)CNC(=O)c2cccs2)cc1Cl,2,4,1,6,-1,nt
COc1ccc(C2CC(=O)N3CN(Cc4ccco4)CSC3=C2C#N)cc1 (centres undefined),12,-10,0,-4,9,5
COc1cc(NC(=O)CCC(=O)N2CCN(S(=O)(=O)c3ccc(C)cc3)CC2)cc(OC)c1,13,3,nt,nt,nt,nt
COc1ccc(C(=O)NNC(=O)c2ccc(F)c(S(=O)(=O)N3CCOCC3)c2)cc1,15,1,1,5,11,nt
O=C(NCc1ccc2c(c1)OCO2)c1cc(-c2ccccc2)nn1CC1CC(c2cccnc2)=NO1 (centres undefined),6,0,-3,-6,-10,nt
COc1cccc2c1C(=O)c1c(O)c3c(c(O)c1C2=O)C[C@@](O)(C(=O)CO)C[C@@H]3O[C@H]1C[C@H](N)[C@@H](O)[C@H](C)O1,52*,97,10,9,5,nt
C=C(C)Cn1c(CN(C)Cc2ccccc2)nc2c1c(=O)n(C)c(=O)n2C,0,0,-5,-24,7,-1
Cc1cccc(NC(=O)COc2ccc3oc4c(c3c2)CCCC4)n1,-15,2,4,-4,-1,-4
Cc1cc(C)c(S(=O)(=O)/N=C2/C=C(Sc3ncn[nH]3)C(=O)c3ccccc32)cc1C,25,8,nt,nt,nt,80*
COCCn1c(N)c(C(=O)NCC2CCCO2)c2nc3ccccc3nc21 (centres undefined),i,-17,63*,84*,86*,5
Cc1ccnn1CC(=O)N/N=C/c1ccc([N+](=O)[O-])s1,23,2,22,51*,29,-1
COc1ccc2c(COC(=O)[C@H](C)NS(=O)(=O)c3ccccc3F)cc(=O)oc2c1,-500,-29,-10,-8,-5,nt
Cc1ccc(N(C(=O)CNC(=O)c2ccco2)C(C(=O)NC2CCCCC2)c2ccncc2)c(C)c1 (centres undefined),6,1,2,7,3,-2
O=C(NCC12CC3CC(CC(C3)C1)C2)c1cc2n(n1)C(C(F)(F)F)CC(c1ccco1)N2 (centres undefined),5,-3,7,19,10,30*
COc1cccc(/C=C2\CCc3ccccc3C2=O)c1,32,3,94*,99*,95*,8
COc1cc(/C=C2\SC(=S)N(NS(=O)(=O)c3ccccc3)C2=O)ccc1O,48*,75*,-8,8,-8,-7
O=C1C(N2CCOCC2)=C(n2nnc3ccccc32)C(=O)c2ccccc21,76*,0,35,76*,74*,41*
Nc1[nH]n2c(=O)cc(-c3ccccc3)nc2c1N=Nc1ccccc1,57*,1,13,9,1,-1
COc1ccc2nc(N=Nc3ccc(N(C)C)cc3)sc2c1,33,-1,nt,nt,nt,26*
Cc1ccc(/C=N/Nc2ccccn2)s1,-20,0,5,17,6,-1
Cc1ccc(S(=O)(=O)N2C[C@H]3N(C(=O)OC(C)C)N(C(=O)OC(C)C)C[C@H](OC(=O)Nc4cccs4)[C@@]3(O)C2)cc1,-7,1,nt,nt,nt,nt
CCCC(=O)Nc1nc(-c2ccc3c(c2)OCCO3)cs1,16,4,-4,-3,-16,-3
Cc1ccc(NC(=O)CSCC(=O)Nc2ccccc2N2CCCC2)cc1,6,0,-7,-9,-11,nt
SMILES,SENP8 block-1,SENP1 inh,SENP7 inh,SENP6 inh,SENP8 block-2,HSP90 refold inh
O=C1CC(c2ccccc2)Oc2cc(O)ccc21 (centres undefined),15,-1,-1,-10,5,3
CC1CCCN(C2=C(NS(=O)(=O)c3ccc(Br)cc3)C(=O)c3ccccc3C2=O)C1 (centres undefined),36,-5,20,38,5,0
O=C(COC(=O)c1cccc2c1C(=O)c1ccccc1C2=O)NC1CCCCC1,20,1,-7,28,-7,0
O=C(CNc1cc(S(=O)(=O)N2CCOCC2)ccc1N1CCCC1)Nc1ccc(Cl)cc1,-26,-3,nt,nt,nt,nt
O=c1[nH][nH]c2c(N=Cc3ccccc3O)ccc(F)c12,47*,13,nt,nt,nt,2
Cc1cccc(OCCCC(=O)Nc2ccc(S(=O)(=O)Nc3onc(C)c3C)cc2)c1,-14,2,-7,-1,7,-4
CC(OC(=O)[C@@H](NC(=O)OCc1ccccc1)C(C)C)C(=O)Nc1ccc(N2CCOCC2)cc1 (some centres undefined),17,1,nt,nt,nt,nt
CCCCC(=O)Nc1cc2nn(-c3ccc(OC)cc3)nc2cc1C,-320,3,-11,-50,-3,0
Cn1cccc1/C=C1\SC(=S)N(NC(=O)c2ccc(F)cc2)C1=O,52*,-85,-4,1,7,1
COc1cccc(NC(=O)N(C)C[C@H]2Oc3cc(Br)ccc3S(=O)(=O)N([C@H](C)CO)C[C@H]2C)c1,-4,0,nt,nt,nt,nt
Cc1c(C)n(CCc2ccccc2)c2ncnc(NCCCO)c12,12,2,-7,-28,-4,-3
Cc1ccccc1CSCC(=O)N/N=C/c1cccs1,43*,0,3,3,-1,-2
CN(C)c1ccc(N=C/C=C2\N(C)c3ccccc3C2(C)C)cc1,22,10,9,-17,-4,7
CNC(=O)C1CN(C(=O)c2cccc(S(=O)(=O)N3c4ccccc4CC3C)c2)c2ccccc2O1 (centres undefined),-3,-1,2,7,-11,nt
Cc1ccc(N=Nc2c(=O)[nH]n3c(C)cc(C)nc23)cc1,49*,5,-10,-15,-10,3
Cc1ccc2nc(-c3ccc(NC(=O)CCN4C(=O)c5ccccc5C4=O)cc3)sc2c1,-377,-19,-4,74*,51*,-3
CCCCNc1ncnc2[nH]ncc12,-98,1,nt,nt,nt,nt
CC(=O)Nc1ccc(/C=C2\Sc3ccccc3C2=O)cc1,-96,-38,83*,67*,46,-1
CCCC[n+]1ccn(C2=C([O-])c3ccccc3C(=O)/C2=N\S(=O)(=O)c2ccccc2)c1,78*,2,28,39,29,1
O=[N+]([O-])c1cc(Cl)ccc1-c1nc(-c2ccncc2)no1,5,2,6,3,13,1
O=C(Nc1ccc(F)c(Cl)c1)C1Cc2c(-c3ccc4c(c3)OCO4)ccnc2O1 (centres undefined),-78,-1,nt,nt,nt,nt
COc1ccc(Cc2c3cc(OC)c(OC)cc3cc[n+]2C)cc1OC,60*,1,-6,20,14,nt
CC1=NN(c2ccc(Cl)cc2)C(=O)C1,14,0,10,11,-6,4
